Bioassay records (PubChem BioAssay)
NPY-Y1 antag – blocks the human neuropeptide Y Y1 receptor. HEK293-CNG Y1 cells, membrane potential fluorescence; NPY at EC95, then isoproterenol. P25929. AID 1040. inhibition, % at 3.6 µM. hit rate 1% among 200,000;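 active = inhibition above the campaign mean inhibition of all tested compounds plus 3 SD, cut at about 20% in these data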;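 also: 0% = DMSO wells given NPY plus isoproterenol and 100% = isoproterenol alone without NPY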
Target sequence (P25929 whole entry, looked up): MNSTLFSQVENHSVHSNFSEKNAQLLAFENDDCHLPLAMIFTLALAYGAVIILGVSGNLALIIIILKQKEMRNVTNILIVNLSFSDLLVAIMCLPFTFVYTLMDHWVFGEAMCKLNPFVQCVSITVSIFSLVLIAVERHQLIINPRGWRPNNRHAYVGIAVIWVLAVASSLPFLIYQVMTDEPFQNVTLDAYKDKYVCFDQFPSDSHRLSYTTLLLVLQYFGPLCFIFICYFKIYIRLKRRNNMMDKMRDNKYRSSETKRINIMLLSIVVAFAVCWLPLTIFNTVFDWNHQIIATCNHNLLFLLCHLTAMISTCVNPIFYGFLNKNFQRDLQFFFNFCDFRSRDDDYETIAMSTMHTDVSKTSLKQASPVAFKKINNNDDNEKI
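Material: HEK293 cells co-expressing NPY Y1 receptor and cyclic-nucleotide gated channel. Timing: compound incubation 1 h at room temperature, readout 45 min post-stimulation. Signal: fluorescence, membrane potential probe.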
NPY2 pot ag – potentiates or activates human NPY-Y2 receptor | P49146 | cells expressing NPY-Y2, potentiator/agonist read-out | activation, % at 3.6 µM | hit rate 0.45% among 220,000 | AID 1359; in the data active = activation above about 27%;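 also: cells stimulated with NPY near EC25 plus isoproterenol at EC100; 0% = vehicle plus submaximal agonist and 100% = vehicle plus saturating agonist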
Target sequence (P49146 whole entry, looked up): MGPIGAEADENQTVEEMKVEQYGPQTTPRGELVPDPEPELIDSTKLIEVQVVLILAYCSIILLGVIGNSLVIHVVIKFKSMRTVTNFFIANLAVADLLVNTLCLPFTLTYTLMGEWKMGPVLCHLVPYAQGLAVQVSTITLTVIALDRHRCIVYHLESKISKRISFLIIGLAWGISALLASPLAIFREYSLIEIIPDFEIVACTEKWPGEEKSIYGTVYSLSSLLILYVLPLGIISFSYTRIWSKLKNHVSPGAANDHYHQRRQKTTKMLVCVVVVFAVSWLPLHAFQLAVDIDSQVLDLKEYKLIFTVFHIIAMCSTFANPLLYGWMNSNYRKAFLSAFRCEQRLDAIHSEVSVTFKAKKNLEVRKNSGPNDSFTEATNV
NPY Y2 blocker – antagonists of human neuropeptide Y receptor Y2; P49146; NPY-Y2 expressing cells, antagonist mode; inhibition, % at 2.7 µM; hit rate 0.99% among 140,000; AID 793; in the data active = inhibition above about 17%;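 also: 0% = vehicle with agonist challenge and 100% = reference antagonist with challenge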
NPY-Y1 PAM-ag – potentiators or agonists of human neuropeptide Y receptor Y1 | P25929 | hit rate 0.37% among 220,000 | activation, % at 3.6 µM | NPY-Y1 expressing cells, potentiator/agonist activation; in the data active = activation above about 33%, passing the limit was not always enough;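 also: cells stimulated with NPY at EC10 then isoproterenol at EC100; 0% = low agonist plus stimulus and 100% = saturating agonist plus stimulus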
NPY1 antag ctr – antagonizes human NPY-Y1, counter-screen to NPY-Y2 antagonists; hit rate 19% among 710; inhibition, % at 3.6 µM; shares compounds with NPY Y2 blocker; cell-based NPY-Y1 antagonism counterscreen;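 also: cells challenged with NPY then isoproterenol with cAMP sensed through a CNG channel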
NPY-Y2 ant conf – human NPY-Y2 antagonism, confirmation. hit rate 32% among 710. inhibition, % at 2.8 µM. HEK293 NPY-Y2 CNG channel, membrane potential fluorescence. AID 1257. shares compounds with NPY Y2 blocker;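 active = mean inhibition of triplicate wells above the hit cutoff set in the primary screen, cut at about 17% in these data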;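 also: 0% = DMSO with NPY challenge and 100% = BIIE0246 high control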
NPY1 antag conf – human NPY-Y1 antagonism, confirmation; shares compounds with NPY-Y1 antag; HEK293-CNG NPY-Y1, membrane potential fluorescence, cAMP; NPY challenge against isoproterenol-raised cAMP; inhibition, % at 3.6 µM; hit rate 21% among 1,200;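 also: 0% = vehicle with agonist plus stimulus and 100% = stimulus alone without agonist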
NPY2 antag ctr – counter-screen for NPY-Y1 antagonists: human NPY-Y2 antagonism. shares compounds with NPY-Y1 antag. HEK293 NPY-Y2 CNG membrane potential fluorescence; cells given NPY, then isoproterenol. inhibition, % at 3.6 µM. hit rate 28% among 1,200; in the data active = inhibition above about 17%;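 also: 0% = DMSO with agonist challenge and 100% = reference antagonist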
NPY-Y2 pot conf – confirmation of human NPY-Y2 receptor potentiators or agonists. shares compounds with NPY2 pot ag. cell-based NPY-Y2 potentiator/agonist assay. activation, % at 3.6 µM. hit rate 20% among 450. AID 1539; in the data active = activation above about 33%
NPY-Y1 potentiator – potentiates or activates NPY-Y1, counter-screen for NPY-Y2 hits; activation, % at 3.6 µM; hit rate 20% among 450; Y1 HEK293-CNG cells, membrane potential fluorescence; shares compounds with NPY2 pot ag; in the data active = activation above about 45%;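 also: cells stimulated with submaximal NPY then isoproterenol with phosphodiesterase inhibitor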
NPY-Y1 agonist 2 – human NPY-Y1 agonism as NPY-Y2 potentiator counter-screen; AID 1702; HEK293 Y1-CNGC, membrane potential fluorescence; shares compounds with NPY2 pot ag; activation, % at 3.6 µM; hit rate 37% among 450;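 active = activation above the mean of DMSO-only control wells plus 3 SD, cut at about 18% in these data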;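 also: cells stimulated with 1 µM isoproterenol plus the PDE inhibitor Ro 20-1724; 0% = isoproterenol with DMSO and no NPY and 100% = 40 nM NPY; Y1 agonists lower the membrane potential dye signal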
CNGC inh – cyclic nucleotide gated channel inhibition as counter-screen; HEK293-CNG parental, isoproterenol cAMP, membrane potential fluorescence; hit rate 32% among 450; shares compounds with NPY2 pot ag; inhibition, % at 3.6 µM;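 active = inhibition above the control-well mean plus 3 SD of those wells, cut at about 22% in these data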;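 also: 0% = DMSO with isoproterenol and 100% = DMSO without isoproterenol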
Y2 agonist ctr – NPY-Y2 agonism, counter-screen for Y2 potentiators. hit rate 56% among 450. shares compounds with NPY2 pot ag. activation, % at 3.6 µM. HEK293 Y2/CNGC cells, membrane potential fluorescence, agonist mode;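 active = activation above the mean of solvent-only control wells plus 3 SD, cut at about 10% in these data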;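 also: cells stimulated by isoproterenol with no NPY added so direct agonism is tested; 0% = DMSO with isoproterenol alone and 100% = NPY at EC100 plus isoproterenol; agonism lowers probe fluorescence through less cAMP and CNG channel opening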
Numbers without * were called inactive; nt = not tested or not shown; + = active, no number. This is a sample that favours compounds with a hit; in the whole collection about 1.8% have one here. Rule as the data show it, unless noted: active = inhibition above about 20%; inactive = the rest.

SMILES | NPY-Y1 antag | NPY2 pot ag | NPY Y2 blocker | NPY-Y1 PAM-ag | others
O=c1cc(CN2CC=C(c3ccccc3)CC2)c2c(ccc3ccccc32)o1 | -7.0 | 63.6* | 5.4 | 69.7*
C=CCn1c(O)c(/C(C)=N/N2CCCCCC2)c(=O)[nH]c1=O | nt | 6.9 | nt | -14.9
CC(=O)NC(Cc1ccc(N(CCCl)CCCl)cc1)C(=O)NCC(=O)NCC(=O)O (centres undefined) | 6.1 | 8.0 | nt | 17.4
O=P(NCc1ccccc1)(Oc1ccccc1)Oc1ccccc1 | 5.7 | 2.5 | 8.0 | 8.3
Cc1ccc(N2CCN(CCc3ccccc3)CC2)cc1 | -1.1 | -0.7 | 0.3 | -13.9
C[C@@H]1O[C@@H](O[C@H]2C[C@@H](O)[C@]3(CO)[C@H]4[C@H](O)C[C@]5(C)[C@@H](C6COC(=O)C6)CC[C@]5(O)[C@@H]4CC[C@]3(O)C2)[C@H](O)[C@H](O)[C@H]1O (some centres undefined) | 45.9* | -35.1 | 23.7* | -93.1
CN1CC=C(c2c[nH]c3ccccc23)CC1 | 35.6* | -0.2 | 1.9 | -2.2 | NPY1 antag conf=5.6;NPY2 antag ctr=3.0
O=C(CN1CC=C(c2ccccc2)CC1)NC(=O)NCc1ccccc1 | 12.2 | -16.9 | nt | -16.0
Cc1nn(Cc2ccccc2)c(Cl)c1C(=O)OCC(=O)N1CCCC1 | 0.9 | 10.9 | nt | 12.6
Cc1nn(Cc2ccccc2)c(C)c1C(=O)OCC(=O)Nc1cc(S(C)(=O)=O)ccc1Cl | 1.1 | 5.5 | nt | -13.4
O=[N+]([O-])/C=C1/NCCN1Cc1ccc(Cl)nc1 | 2.3 | -2.6 | nt | 21.4
Cc1ccc(N)c(C(=O)c2ccccc2)c1 | -9.1 | 103.5* | 2.8 | 97.8*
C/C1=C\[C@@H](C)C/C=C/[C@H]2[C@@H]3O[C@]3(C)[C@@H](C)[C@H]3[C@H](Cc4c[nH]c5ccccc45)NC(=O)[C@]32C(=O)/C=C/C(=O)[C@@H]1O | 39.7* | 39.1* | nt | 10.8 | NPY1 antag conf=35.3*;NPY2 antag ctr=7.3;NPY-Y2 pot conf=5.2;NPY-Y1 potentiator=5.0;NPY-Y1 agonist 2=-0.6;CNGC inh=5.4;Y2 agonist ctr=17.0*
CC(C)OCCCNC(=O)c1c(N)n(CC2CCCO2)c2nc3ccccc3nc12 (centres undefined) | 25.1* | -0.2 | 22.8* | 5.0
O=C(COC(=O)c1ccc(O)cc1)Nc1ccc(Cl)cc1C(=O)c1ccccc1 | 17.4 | -6.7 | 19.3* | -44.5 | NPY1 antag ctr=12.4;NPY-Y2 ant conf=9.2
c1ccc(C2NCCc3[nH]cnc32)cc1 (centres undefined) | nt | -8.4 | nt | 1.0
CCN1/C(=C\C=C\C2=[N+](CC)c3ccccc3C2(C)C)C(C)(C)c2ccccc21 | + | -336.6 | + | -434.4
CCCC[N+]12CCC(CC1)C(=C(c1ccccc1)c1ccccc1)C2 | 18.2 | -8.6 | 23.2* | -8.5 | NPY1 antag ctr=12.2;NPY-Y2 ant conf=10.9
Clc1ccc(COC(Cn2ccnc2)c2ccc(Cl)cc2Cl)c(Cl)c1 (centres undefined) | 22.9* | -11.9 | 16.4 | -63.4 | NPY1 antag conf=30.1*;NPY2 antag ctr=25.3*
O=C1NC(=S)N(Cc2ccco2)C(=O)/C1=C\c1cccs1 | -3.0 | 9.6 | nt | 5.1
CCN(CC)CCCNC(=O)c1c(O)c2ccccc2n(Cc2ccccc2)c1=O | 20.4* | -41.0 | 14.6 | -49.0 | NPY1 antag conf=16.4;NPY2 antag ctr=25.9*
C1=C(c2c[nH]c3ccccc23)CCN(Cc2ccccc2)C1 | -4.0 | -5.7 | nt | 6.5
CCCCOc1nc2ccccc2c(=O)n1-c1ccccc1 | 5.8 | -2.4 | 17.1* | -14.4 | NPY1 antag ctr=5.0;NPY-Y2 ant conf=18.1*
CN1CCN(Cc2ccc(N)cc2)CC1 | 4.0 | -5.8 | nt | -0.1
C[C@H]1OC[C@@H](C[N+](C)(C)C)O1 | 43.9* | -15.1 | 6.3 | -69.7 | NPY1 antag conf=35.8*;NPY2 antag ctr=22.1*
SMILES | NPY-Y1 antag | NPY2 pot ag | NPY Y2 blocker | NPY-Y1 PAM-ag | others
CC(=O)OC(C)(C)/C=C/C(=O)[C@](C)(O)[C@H]1[C@H](O)C[C@@]2(C)[C@@H]3CC=C4[C@H](C[C@H](O)C(=O)C4(C)C)[C@]3(C)C(=O)C[C@]12C | 108.1* | 0.0 | 8.5 | -48.3
COc1ccc2c(c1)c(C(=O)CN1CCN(C)CC1)c(C)n2Cc1ccccc1 | 25.5* | -19.9 | 15.5 | -110.5 | NPY1 antag conf=8.1;NPY2 antag ctr=15.1
CCC[N+]12CCC(CC1)C(=C(c1ccccc1)c1ccccc1)C2 | 12.2 | 1.8 | 3.5 | 10.3
OC(COCc1ccc(Cl)cc1)CN1CC=C(c2ccccc2)CC1 (centres undefined) | 9.0 | -9.3 | 18.7* | -19.0 | NPY1 antag ctr=8.1;NPY-Y2 ant conf=10.9
C=CCSc1nc2c(c(-c3ccsc3)c1C#N)CN(C)CC2 | nt | -0.7 | nt | -5.8
CN1CCN(c2ccc([N+](=O)[O-])c3cccnc23)CC1 | 2.8 | -10.7 | 3.7 | -22.2
CC(C)(C)C(=O)NC1CCSC1=O (centres undefined) | -1.0 | 6.2 | nt | 7.5
N#CC(C#N)=NNc1ccc(-n2ccc(C(F)(F)F)n2)cc1 | nt | 68.5* | nt | 55.4*
CN1CCN(Cc2cc(C(C)(C)C)c(O)c(C(C)(C)C)c2)CC1 | -0.4 | 50.5* | 6.1 | 77.4*
COc1nc2ccccc2c(=O)n1-c1ccc(C)cc1 | 0.0 | 0.9 | 2.3 | -14.7
O=[N+]([O-])c1ccc(C2C3C(c4ccccc4)=NC4(CCCC4)N32)cc1 (centres undefined) | 10.5 | -6.2 | 12.0 | -10.2
Cc1cc(C=O)c(C)n1C1CC1 | 3.8 | 3.5 | nt | 3.1
Cc1cccc(N2CCN(CCc3ccccc3)CC2)c1C | 22.6* | -22.4 | 8.1 | -13.9 | NPY1 antag conf=4.7;NPY2 antag ctr=8.2
O=[N+]([O-])c1ccc(N2CCNCC2)c2ncccc12 | -7.8 | 46.5* | 0.3 | 74.1*
COC(=O)C(O)(c1ccc(N(C)C(=O)OC(C)C)cc1)C(F)(F)F (centres undefined) | -1.7 | 2.5 | -0.2 | -1.1
